The values below come from PubChem BioAssay AID652260 (The Scripps Research Institute Molecular Screening Center, 2013).

Molecules are shown by their SMILES. About 1,000 (29%) of roughly 3,500 compounds were called active. A selection follows. Values without a mark were called inactive.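 How the source made its calls: active means activation above its plate's cutoff, the mean activation of tested wells plus 3 SD (cut at about 7.9% in these data); inactive means the rest.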

The test in a line: BRM-dependent MMTV reporter reactivation – cell-based, luminescence, triplicate, confirmation (AID 652260). To be noted: MG213 cells, MMTV-luciferase with dexamethasone, overnight, at 9.1 µM, stronger effect = higher value, DMSO wells 0%, reference activator 100%, MG213 cells expressing E1A, Rb sequestered. The gist of the method: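 Schedule – compound exposure 24 h at 37 °C after 1-day dexamethasone priming · Assay system – MG213 MMTV-luciferase reporter cells · Amount – 600 cells in each well · Detection – luciferase luminescence (OneGlo) · Dosing – 9.1 µM single dose · Buffer or medium – assay medium with 2.5% FBS plus 0.1 µM dexamethasone · Benchmarks – DMSO and reference activator wells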
For the molecule `FC(F)(F)c1cccc(-c2nc3ccccc3n2C(c2ccccc2)c2nc3ccccc3[nH]2)c1` (stereo not drawn), the activation was 3.9%.
Turning to `CCCCc1ccc(NC(=S)N2CCCC(CO)C2)cc1` (stereo not drawn), the activation is 6.12%.
The result for `Cc1ccc(-c2nc3ccc(Cl)cn3c2Cc2ccccc2)cc1` reads 3.06%; that for `CCCOc1ccc(-c2nc(N)n[nH]2)cc1`, 4.15%.
`Cc1ccc(-c2nc3ccc(Br)cn3c2Cc2ccccc2C(F)(F)F)cc1`: the activation was 0.37%.
Regarding `O=C(O)c1ccc(COc2c(F)c(F)cc(F)c2F)o1`, the activation is -2.71%.
Turning to `CC(=O)c1sc(N/N=C\c2ccc(C)cc2)nc1C`, the activation is 6.84%.
Regarding `Cc1ccc(N/C=C/C(=O)c2ccccc2)cc1C`, the activation is 0.64%.
In the case of `CCC1CCC/C1=N\NC(=O)c1ccc(Cl)cc1` (stereo not drawn), the activation was 2.31%.
As to `CC(=O)Nc1cc(-c2ccc(N3CCN(C)CC3)cc2)cn2c(-c3ccc(F)cc3)cnc12`, the activation was 17.5% (active).
The result for `COc1c(O)cc2oc(-c3ccc(O)c(O)c3)cc(=O)c2c1O` reads 12.6% (active); that for `Cc1ccnc(NC(=O)C2CCN(S(=O)(=O)c3c(C)c(C)cc(C)c3C)CC2)c1`, -0.54%.
For `Cc1ccc(O)c(CNc2nc3ccccc3n2C)c1`, the activation was 9.22% (active).
For the molecule `O=C(NCc1ccccn1)c1cnc2sccn2c1=O`, the activation is 1.34%.
With `COc1cc(/C=N/NC(=O)c2ccccc2)ccc1OS(=O)(=O)c1ccccc1`, the activation was 3.32%.
With `COc1ccc(NC(=O)c2sccc2SCC#N)cc1` the figure was 0.37%; with `CCN(CC)C(=O)CSc1nnc(-c2cccc(OC)c2)o1`, 8.07% (active).
In the case of `CC(C)c1ccc(NC(=S)NC2CC3C=CC2C3)cc1` (stereo not drawn), the activation was 6.89%.
The result for `CC1(C(=O)NS(=O)(=O)C2CC2)CCCN(C(=O)CSc2ccccc2)C1` (stereo not drawn) reads 1.21%; that for `O=C(O)c1cccc(N=NN2CCCCCC2)c1`, 12.5% (active); that for `Cc1cc(-c2n[nH]c(=S)n2/N=C/C(Br)=C/c2ccccc2)n[nH]1`, 2.39%.
`CC1CCCCN1C(=S)NCc1ccccc1` (stereo not drawn): the activation was 0.99%.
As to `COc1ccc(OCCCC(=O)NCCc2ccccc2)cc1`, the activation is 1.28%.
Take `CCCC(=O)N1c2ccc(-c3csc(N)n3)cc2CC1C` (stereo not drawn): the activation was 8.32% (active).
As to `COC(=O)Cc1nnn2c1[C@H](C)[C@H](c1ccccc1[N+](=O)[O-])OCC2`, the activation was 0.13%.
Turning to `O=C(NC1CCCC1)C(=O)c1c[nH]c2ccccc12`, the activation is 4.82%.
Regarding `COC(=O)c1ccc(/C=C2/C(=O)Oc3ccccc32)cc1`, the activation was -2.13%.
Consider `CC(C)C[C@H]1CNC(=O)C(=O)N1C[C@H]1CCCN1C[C@H](Cc1ccc(O)cc1)N1C[C@H](CC(C)C)N(CC2CCCCCC2)C(=O)C1=O`, for which the activation was -0.79%.
`O=C(Nc1ccc(F)cc1)c1cc2c(s1)CCCC2`: the activation was 9.06% (active).
`Cn1c(-c2ccc(F)cc2)cc2onc(-c3ccccc3Cl)c2c1=O`: the activation is -3.34%.
For `O=C(CCCc1ccccc1)NCc1ccccc1`, the activation was 8.8% (active).
The result for `COCC1CCN(C(=O)C2CCC(=O)N(Cc3cccc(C(F)(F)F)c3)C2)CC1` (stereo not drawn) reads 2.05%.
`CCOc1cccc2c1OC1(CCCCC1)N1N=C(c3cccnc3)CC21` (stereo not drawn): the activation was 2.8%.
On to `Fc1ccc(CNc2nc3ccccc3n3nnnc23)cc1`, for which the activation is 1.53%.
Consider `Cc1ccnc(Nc2nc3ccccc3s2)n1`, for which the activation is 10% (active).
On to `O=C(C1CCC1)N1CCN(S(=O)(=O)c2ccc([N+](=O)[O-])cc2)CC1`, for which the activation is 0.04%.
With `COc1ccccc1OCC(=O)O/N=C(\N)c1ccccn1`, the activation was 10.6% (active).
`CC1CCCCC1NC(=O)CN1CCC(O)(c2ccc3c(c2)OCO3)CC1` (stereo not drawn): the activation is -0.84%.
The result for `COc1ccc(N=C(C)c2sc3ccccc3c2O)cc1` reads 9.34% (active); that for `Cc1ccc(-n2c(SCC(=O)N3CCC(C(=O)O)CC3)nc3ccccc3c2=O)cc1C`, 4.21%.
For the molecule `CCCn1c(=O)c2ccccc2n2c(SCC(=O)/C(C#N)=C(\C)N)nnc12`, the activation is 3.09%.
Turning to `N#Cc1ccccc1NC(=O)c1cccc(COc2ccc(Cl)cc2Cl)c1`, the activation is 4.05%.
On to `Fc1ccc(/C=N/Nc2nc(-c3cccnc3)nc3ccccc23)cc1`, for which the activation was 4.27%.
Take `c1ccc2cc3c(NCCN4CCOCC4)ccnc3cc2c1`: the activation was 34.6% (active).
In the case of `O=C(Nc1cc(=O)[nH]c2ncnn12)c1ccccc1Cl`, the activation was 3.68%.
For the molecule `CCC(=O)Nc1ccc2nn(-c3ccc(F)cc3)nc2c1`, the activation is 11.7% (active).
As for `COc1ccc(/C=N/NC(=O)c2cc(-c3cccc(C)c3)nc3ccccc23)cc1O`, the activation was 1.04%.
In the case of `Cc1cc(-n2cnc(-c3cn(C)nc3C)n2)no1`, the activation is 3.17%.
As for `COc1ccc(/C(N)=N/OC(=O)Oc2ccccc2)cc1`, the activation is -2.89%.
As for `COc1cccc(OCCOc2cccc(/C=N/n3cnnc3)c2)c1`, the activation is 3.85%.
`Cc1cc(C)c2nc3nc(C)cc(C)c3c(N)c2c1`: the activation is 60% (active).
With `COc1ccc(-c2csc(Cc3nc(O)cs3)n2)cc1` the figure was -15.4%; with `Cc1cc(C)n2nc(CNS(=O)(=O)c3c(F)c(F)c(F)c(F)c3F)nc2n1`, 19.1% (active); with `COC(=O)c1ccc(NCc2cc(O)ccc2O)cc1`, 1.42%.
`CCC(C)N(C)C1CCN(C(=S)Nc2ccc(OC)cc2)CC1` (stereo not drawn): the activation is 1.96%.
`Cc1cc(=O)[nH]c(N/N=C/c2ccc3c(c2)OCCO3)n1`: the activation was 7.09%.
The result for `Oc1cccc2ccc(/C=C/c3ccc(Br)s3)nc12` reads 12.9% (active); that for `Cc1ccc(NC(=O)c2cnc(SCC(=O)NCC3CCCO3)n(C)c2=O)cc1` (stereo not drawn), 9.35% (active).
With `C1=C(CCNc2ncnc3c2cnn3-c2ccccc2)CCCC1`, the activation is 3.15%.
As to `Cc1ccc(S(=O)(=O)c2c[nH]c3ccc(Cl)cc3c2=O)cc1`, the activation is 0.08%.
The result for `COc1ccc(-c2cc3ncccc3cn2)cc1` reads 8.92% (active).
Turning to `CC(C)(C)NC(=O)C(CCc1ccccc1)n1c(=O)c(-c2ccccc2)nc2ccccc21` (stereo not drawn), the activation is 8.75% (active).
`COC(=O)c1sc(-c2ccc(C(C)(C)C)cc2)cc1NC(=O)/C=C/C(=O)O`: the activation is -3.23%.
The result for `O=C(OCC(=O)c1cccs1)C1=COCCO1` reads 8.33% (active).
Regarding `CCc1ccc[n+](-c2nc([O-])sc2C=O)c1`, the activation is -1.34%.
With `O=C(CCCCCn1c(=S)[nH]c2ccsc2c1=O)NC1CCCCC1`, the activation was 1.02%.
With `CCOC(=O)Nc1ccc(NC(=O)OCC)cc1` the figure was -0.46%; with `Cc1cc(C(=O)NNC(=S)Nc2ccccc2C)cs1`, 3.37%; with `O=c1c2c(nc3n1CCCCC3)sc1c(O)cccc12`, 15.2% (active).
Turning to `Cc1cc(C)nc(Nc2n[nH]c(-c3ccccc3N)n2)n1`, the activation is 5.41%.
In the case of `Cc1cccc(CSc2ccc(-c3cccs3)nn2)c1`, the activation was 7.87% (active).
`O=C(Nc1ccc2c(c1)CCC2)c1ccc(Br)s1`: the activation is 10.8% (active).
The result for `Cc1ccc(Nc2nc(Cl)c(C=O)s2)cc1` reads -3.27%; that for `CN(C)CCNC(=O)c1ccc(Cl)c2cc3ccccc3nc12`, -13.7%.
For the molecule `Cc1nc(-c2nnc(SCC(=O)Nc3cc(C(F)(F)F)cc(C(F)(F)F)c3)n2C)cs1`, the activation was -3.07%.
As to `Cn1c2ccc(F)cc2c2nnc(NN)nc21`, the activation was -1.11%.
In the case of `CN(C)C(CNC(=O)c1ccc(OCc2cn3ccccc3n2)cc1)c1ccco1` (stereo not drawn), the activation is 2.21%.
Take `CC(C)Cc1nnc(NC(=O)CCNC(=O)c2ccccc2Cl)s1`: the activation is -0.13%.
For `CCN(CC)CCNC(=O)c1ccc(NC(=O)c2cc(-c3ccncc3)nc3ccccc23)cc1`, the activation is 5.3%.
With `O=C(Nc1nnc(CCc2ccccc2)s1)C1CCCO1` (stereo not drawn) the figure was 1.02%; with `CC(C)(C)c1ccc(NC(=O)NCc2ccco2)cc1`, 14.5% (active); with `Cc1ccc(NC(=O)C(=O)NCc2ccco2)c(C)c1`, 0.78%.
`CCCCCCOC(=O)NCC(O)c1ccccc1` (stereo not drawn): the activation was 12.4% (active).
For the molecule `CCOC(=O)c1sc2nc(CSc3ccccc3)[nH]c(=O)c2c1C`, the activation is -0.16%.
As to `Cc1n[nH]c(=O)nc1N/N=C/c1cccs1`, the activation is 3.07%.
With `C/C(CC(=O)NC(C)(C)C)=N\NC(=O)c1ccco1` the figure was 5.29%.
Regarding `Cc1noc(C)c1/C=N/Nc1ccc2ccccc2n1`, the activation was 4.24%.
For `Cn1sc(=O)c2cc(S(=O)(=O)NC3CC3)ccc21`, the activation is -1.88%.
For `O=C(Nc1cccc([N+](=O)[O-])c1)N1CCc2ccccc2C1`, the activation is 5.56%.
Take `CC(C)CCNC(=O)c1ccc2c(Cl)c3c(nc2c1)CCC3`: the activation was 2.09%.
The result for `COc1ccccc1C1=Nc2cccc3cccc(c23)N1` reads 2.63%.
With `COc1ccc(CC2c3cc(OC)c(OC)cc3CC[N+]2(C)CCC(=O)OCCCCCOC(=O)CC[N+]2(C)CCc3cc(OC)c(OC)cc3C2Cc2ccc(OC)c(OC)c2)cc1OC` (stereo not drawn) the figure was 8.77% (active); with `Cc1nnc(NC(=O)Cn2c(=O)sc3ccccc32)s1`, -3.31%; with `Cc1noc(C)c1S(=O)(=O)N(C)C[C@H]1Oc2c(NC(=O)Nc3ccc4c(c3)OCO4)cccc2C(=O)N([C@H](C)CO)C[C@@H]1C`, -2.45%.
The result for `CN(C)C(=S)N=c1ssc(=S)n1Cc1ccco1` reads 15.4% (active).
With `CC(=O)c1cccc(-c2cnc3c(NC=O)cc(-c4ccc(N5CCN(C)CC5)cc4)cn23)c1`, the activation is 16.5% (active).
The result for `Cc1ccc(C(=O)Nc2nc3ccc(Cl)cc3s2)o1` reads 3.69%; that for `O=C(Nc1ccc(NC(=O)c2cccs2)cn1)c1ccco1`, 2.8%; that for `CCCCNC(=O)C1CCC(CNS(=O)(=O)c2ccc(NC(C)=O)cc2)CC1` (stereo not drawn), -3.14%.
Turning to `CN(C)S(=O)(=O)c1ccc2oc(SCC(=O)Nc3ccccc3F)nc2c1`, the activation is 7.95% (active).
With `COc1ccc2nc(/N=C(\N)NC(=O)Nc3ccccc3)nc(C)c2c1`, the activation was 2.85%.
On to `COc1ccc(/C=C/C(=O)Nc2ccc(C34CC5CC(CC(O)(C5)C3)C4)cc2)cc1OC`, for which the activation was 15.3% (active).
With `Cc1cc(C)c2nc(NC(=O)C3CCCO3)sc2c1` (stereo not drawn), the activation was 9.52% (active).
With `CCOc1cc(NC(=S)NCCCOC)c(OCC)cc1NC(=O)c1ccco1` the figure was -1.02%.
In the case of `CC(=O)Oc1ccc(C(=O)Nc2nccs2)cc1`, the activation is 6.25%.
In the case of `Cc1ccc(S(=O)(=O)NC(C)C(=O)NCc2ccc(Cl)cc2)cc1` (stereo not drawn), the activation was -3.9%.
With `O=C(c1cc(-c2ccccc2O)on1)N1CCCC1`, the activation was 1.4%.
For the molecule `COc1ccc(C)cc1S(=O)(=O)N(CC(=O)Nc1cccc([N+](=O)[O-])c1)c1ccc(C)cc1`, the activation is 0.21%.
